Experimental data from different studies.
Protocols differ between the studies behind these lines.
Read-out: cell growth or viability

SMILES | cell line | technique | concentration | time | endpoint | value
CC(C)(C)c1cnc(CSc2cnc(NC(=O)C3CCN(CCCCSc4cccc5c4C(=O)N(C4CCC(=O)NC4=O)C5=O)CC3)s2)o1 (stereo not shown) | HH | CCK-8 | 0.1 µM |  | viability | 97.9%
CC(=NNC(=S)Nc1ccccc1)c1ccc(Nc2nnc(-c3ccc(Cl)cc3)c3ccccc23)cc1 | HepG2 | MTT | 0.312 µM |  | cell death | 0.861%
CCOC(Cn1nc(/C=C/C(=O)N2CCC(OC)CC2)c2cnc(NC)nc21)OCC | OE33 | resazurin |  | 5 days | EC50 | > 30 µM
C=CC(=O)NC1CCN(c2ncc3ncnc(Nc4ccc(Oc5ccc6c(c5)ncn6C)c(C)c4)c3n2)CC1 | SBC-5 |  |  |  | EC50 | 0.325 µM
CNc1ncc2c(/C=C/C(=O)N3CCC(OC)CC3)nn(CC(OC)OC)c2n1 | OE33 | resazurin |  | 5 days | EC50 | > 30 µM
CC(=NNC(=O)c1ccccc1Br)c1ccc(Nc2nnc(-c3ccc(Cl)cc3)c3ccccc23)cc1 | HepG2 | MTT | 0.625 µM | 24 h | viability | 21.2%
CC(C)(C)c1cnc(CSc2cnc(NC(=O)C3CCN(CCCCCSc4cccc5c4CN(C4CCC(=O)NC4=O)C5=O)CC3)s2)o1 (stereo not shown) | HH | CCK-8 | 0.2 µM |  | viability | 0%
O=C(Nc1ccc(Oc2nnc(-c3ccc(Cl)cc3)c3ccccc23)cc1)c1ccccc1 | HepG2 | MTT | 0.312 µM |  | cell death | 67.5%
CC(C)(C)c1cnc(CSc2cnc(NC(=O)C3CCN(C(=O)COCCOCCSc4cccc5c4C(=O)N(C4CCC(=O)NC4=O)C5=O)CC3)s2)o1 (stereo not shown) | HH | CCK-8 | 0.1 µM |  | viability | 100%
CNc1ncc2c(/C=C/C(=O)N3CCC(OC)CC3)nn(Cc3ccc(C)cc3)c2n1 | OE33 | resazurin |  | 5 days | EC50 | 2.49 µM
O=C(Nc1ccccc1)Nc1ccc(Oc2nnc(-c3ccc(Cl)cc3)c3ccccc23)cc1 | HepG2 | MTT | 0.625 µM | 24 h | viability | 5.31%
Nc1ncnc2c1c(/C=C/C(=O)O)nn2CC1CCCC1 | OE33 | resazurin |  | 5 days | EC50 | > 30 µM
O=C(Nc1ccc(Oc2nnc(-c3ccc(Cl)cc3)c3ccccc23)cc1)c1cccc([N+](=O)[O-])c1 | HepG2 | MTT | 10 µM |  | cell death | 93.8%
CC(C)(C)c1cnc(CSc2cnc(NC(=O)C3CCN(CCCCCCCSc4cccc5c4C(=O)N(C4CCC(=O)NC4=O)C5=O)CC3)s2)o1 (stereo not shown) | HH | CCK-8 | 0.5 µM |  | viability | 0%
CC(=NNC(=O)c1ccccc1)c1ccc(Nc2nnc(-c3ccc(Cl)cc3)c3ccccc23)cc1 | HepG2 | MTT | 2.5 µM |  | cell death | 95.8%
Nc1ncnc2c1c(/C=C/C(=O)N1CCC(c3ccccc3)CC1)nn2CC1CCCC1 | OE33 | resazurin |  | 5 days | EC50 | > 30 µM
CC(C)(C)c1cnc(CSc2cnc(NC(=O)C3CCN(CCCCCCCCSc4cccc5c4C(=O)N(C4CCC(=O)NC4=O)C5=O)CC3)s2)o1 (stereo not shown) | HH | CCK-8 | 0.15 µM |  | viability | 16.5%
CNc1ncc2c(/C=C/C(=O)N3CCC(CCO)CC3)nn(CC3CCCC3)c2n1 | OE33 | resazurin |  | 5 days | EC50 | > 30 µM
CC(C)(C)c1cnc(CSc2cnc(NC(=O)C3CCN(CCCCCCCCSc4cccc5c4CN(C4CCC(=O)NC4=O)C5=O)CC3)s2)o1 (stereo not shown) | HH | CCK-8 | 10 nM |  | viability | 99.7%
